# Experimental data pooled from the literature.
# Lines come from different studies, so protocols differ.
# Medium: plasma
SMILES,system,setting,half-life [h]
C#C[C@]1(COP(=O)(O)OP(=O)(O)OP(=O)(O)O)O[C@@H](n2cnc3c(N)nc(F)nc32)C[C@@H]1O,human,"oral, 30 mg, single dose",118
O=C(Nc1c(Cl)cncc1Cl)c1ccc(OC(F)F)c(OCC2CC2)c1,human,"oral, 0.25 mg, single dose",20.9
C[C@@H](Nc1cc(F)cc(F)c1)c1cc(C(=O)N(C)C)cc2c(=O)cc(N3CCOCC3)oc12,human,"oral, 120 mg, single dose, patients",3.33
COCCOc1cnc2ccn([C@H](C)c3nnc4c(F)cc(-c5cnn(C)c5)cn34)c(=O)c2c1,human,"oral, 150 mg, multiple doses, once daily, patients",9.9
CC(C)(O)c1ccccc1-c1ccc2[nH]c(/C=C/c3ccc(C(F)(F)F)cc3)nc2c1,male human,"oral, 225 mg, single dose, fasted, healthy volunteers",85.9
CC(C)n1cc(C#N)c2cc(-n3cc(C(=O)O)cn3)ccc21,human,"oral, 200 mg, single dose, fasted, healthy volunteers",13.3
CC(C)(Sc1ccncc1-c1ccc(C#N)c2ccccc12)C(=O)O,male human,"oral, 20 mg, single dose, fed, healthy volunteers",13.8
CO[C@H]1/C=C\C=C(/C)C(=O)NC2=CC(=O)C(NCCN(C)C)=C(C[C@@H](C)C[C@H](OC)[C@H](O)[C@@H](C)/C=C(\C)[C@@H]1OC(N)=O)C2=O,human,"intravenous, patients, infusion",22.3
CO[C@@H]1[C@H](OC(=O)N2CC(CCN3CCOCC3)C2)CC[C@]2(CO2)[C@H]1[C@@]1(C)O[C@@H]1CC=C(C)C,human,"subcutaneous, 0.6 mg, single dose, healthy volunteers",0.56
Cn1cc(-c2ccc(S(=O)(=O)[C@@H]3C[C@@H](C(=O)NC4(C#N)CC4)N(C(=O)C4(C(F)(F)F)CC4)C3)c(C(F)(F)F)c2)cn1,human,"oral, 30 mg, single dose, fasted, healthy volunteers",10.2
CO[C@H]1CC[C@H](N2C(=O)CNc3ncc(-c4ccc(C(C)(C)O)nc4)nc32)CC1,human,"oral, 30 mg, patients",5.57
c1cnc2ccc(Nc3nc(NC4CC4)c4nc[nH]c4n3)cc2c1,human,"oral, 800 mg/m², patients",6
CCNCCCNC/C=C\CNCCCNCC,human,"intravenous, 200 mg, patients, infusion",0.14
COc1cc(C(=O)NC2CCN(C)CC2)c(F)cc1Nc1ncc(C(F)(F)F)c(Oc2cccc3c2C(=O)N(C)C3)n1,human,"oral, 300 mg, multiple doses, once daily, patients",21.6
NS(=O)(=O)NCCNc1nonc1C(=NO)Nc1ccc(F)c(Br)c1,human,"oral, 600 mg, multiple doses, twice daily, steady state, patients",3.3
COc1ccc([C@@H]2CN(C(=O)[C@@H](O)CO)C[C@@]2(C)[C@@H](C)O)cc1OC1CN(c2ccc(C)cn2)C1,human,"oral, 0.1 mg, single dose, healthy volunteers",9.74
